# Laboratory results from publication PMC4181337 (Metallomics : integrated biometal science, 2013).
# Values joined by “and” are separate entries in the source; they are usually repeats but may differ in a detail not shown here. Equal values may be shown once.
# What was measured:
# human red blood cells = conditions: inhibitor of the general anion transporter; cited from earlier work
# [1] = Beagle dog, intravenous, radiolabeled; cited from earlier work
# [2] = tested on: patients with type 2 diabetes; conditions: two higher dose groups (50, 100 mg V), six weeks; cited from earlier work
# [3] = 24 hour urinary V clearance at steady state; type: in vivo, human
# Summary of the method: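 Type 2 diabetic patients took VOSO4 orally as tablets with meals, 3 per day, for six weeks. 24 hour urine was collected at steady state, with one to three collections per patient. Urine was analysed directly for total V by Zeeman-corrected GFAAS against a standard curve run the same day. Steady-state urinary V output was taken as the minimum amount absorbed.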
# [4] = tested on: patients with type 2 diabetes; type: in vivo, human
# Summary of the method: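 Patients took placebo, then oral VOSO4 tablets with meals (3/day) for six weeks. They self-monitored blood glucose before meals and at bedtime daily, reported as weekly averages. Two-step euglycemic-hyperinsulinemic clamps were run before and after treatment: overnight low-dose insulin to normalise glucose, then primed-continuous insulin at 0.5 and then 1.0 mU/kg/min, 2 h each. Glucose was checked every 5 min with variable glucose infusion. M was normalised to body mass.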
# [5] = tested on: patients with type 2 diabetes; assay: Adverse symptoms reported during the clinical study; type: in vivo, human; conditions: doses of V used in this clinical study; not severe enough to drop subjects
# [6] = Serum total V pharmacokinetics; type: in vivo, human
# Summary of the method: (§1)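 Diabetic patients were dosed with oral VOSO4 for forty days, followed by a sixteen-day washout, with periodic blood sampling. Total V was measured by GFAAS against a same-day standard curve; serum was run directly and whole blood after extra preparation. Decline was fitted to a one-compartment first-order model using the last dosing day plus three later points, giving k and half time. Accumulation was fitted using the washout k. AUC in (ng/mL)days was calculated for the exposure and decline phases.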
# [7] = Whole blood total V pharmacokinetics; type: in vivo, human
# Summary of the method: as §1
# [8] = 25 mg V/day oral as VOSO4, group mean
# [9] = 50 mg V/day oral as VOSO4, group mean ± SD
# [10] = 100 mg V/day oral as VOSO4, group mean ± SD
# [11] = patients taking 100 mg V per day
# [12] = of the 8 patients receiving 100 mg V/day
# [13] = 25 mg V/day oral as VOSO4, 6 weeks, group mean
# [14] = 50 mg V/day oral as VOSO4, 6 weeks, group mean ± SD
# [15] = 50 mg V/day oral as VOSO4, 6 weeks, individual patient
# [16] = 50 mg V/day oral as VOSO4, exposure and decline phases, individual patient
# [17] = 100 mg V/day oral as VOSO4, 6 weeks, group mean ± SD
# [18] = 100 mg V/day oral as VOSO4, 6 weeks, individual patient
# [19] = 100 mg V/day oral as VOSO4, exposure and decline phases, individual patient
structure (smiles),measurement,setting,value
CC(=O)/C=C(/C)[O-].CC(=O)/C=C(/C)[O-].[O]=[V+2] [VO(acac)2],uptake by human red blood cells in the presence of DIDS,human red blood cells,no change
[O]=[V]([O-])([O-])[O-] [vanadate],uptake by human red blood cells in the presence of DIDS,human red blood cells,blocked
same,half time of single exponential decline (majority of the dose),[1],24 h
O=S(=O)([O-])[O-].[O]=[V+2] [vanadyl sulfate],patients with improved fasting blood glucose,[2],approximately 50%
same,Mean Urine [V] at Steady State,[3]; [8],54 ng/mL
same,Mean Urine [V] at Steady State,"[3]; 25 mg V/day oral as VOSO4, individual patient",60 ng/mL and 47 ng/mL
same,24 hour urinary V output at steady state,"[3]; 50 mg V group, oral vanadyl sulfate",0.18 ± 0.24 mg
same,Mean Urine [V] at Steady State,[3]; [9],59 ± 80 ng/mL
same,Mean Urine [V] at Steady State,"[3]; 50 mg V/day oral as VOSO4, individual patient",215 ng/mL and 29 ng/mL and 165 ng/mL and 18 ng/mL and 22 ng/mL
same,24 hour urinary V output at steady state,"[3]; 100 mg V group, oral vanadyl sulfate",0.97 ± 0.84 mg
same,Mean Urine [V] at Steady State,[3]; [10],654 ± 705 ng/mL
same,Mean Urine [V] at Steady State,"[3]; 100 mg V/day oral as VOSO4, individual patient",412 ng/mL and 468 ng/mL and 457 ng/mL and 2199 ng/mL and 207 ng/mL and 703 ng/mL and 135 ng/mL
same,absorbed fraction of the administered V,"[3]; 16 type 2 diabetic patients, oral vanadyl sulfate",about 1%
same,absorption of the administered dose,"[3]; 50 and 100 mg V groups, estimated from steady state urinary output",≤ 1%
same,V excreted,[3]; [11],approximately 1 mg V per day
same,absorption of V entering the GI tract,[3]; [11],1%
same,"absorption of V, of the daily dose","[3]; three doses of V used (25, 50, 100 mg/day)",less than 1%
same,patients with improved responses for all three variables,[4]; of the 5 patients receiving 50 mg V/day,2
same,patients who responded well for all three variables,[4]; [12],three
same,patients who responded well for two variables,[4]; [12],four
same,adverse symptoms,[5],symptoms of gastrointestinal distress
same,Pk Serum V,[6]; [13],18.9 ng/mL
same,SS Serum V,[6]; [13],15.4 ng/mL
same,Pk Serum V,"[6]; 25 mg V/day oral as VOSO4, 6 weeks, individual patient",16.7 ng/mL and 21.1 ng/mL
same,Ser V t1/2,[6]; [8],64.8 h
same,Pk Serum V,[6]; [14],81.7 ± 40 ng/mL and 81.7 ± 40.5 ng/mL
same,SS Serum V,[6]; [14],63.1 ± 37.8 ng/mL
same,Pk Serum V,[6]; [15],125 ng/mL and 87.0 ng/mL and 114 ng/mL and 30.2 ng/mL and 51.7 ng/mL
same,AUC Serum V,[6]; [16],3538 (ng/mL)days and 1747 (ng/mL)days and 3894 (ng/mL)days and 946 (ng/mL)days and 617 (ng/mL)days
same,AUC Serum V,[6]; [9],2149 ± 1494 (ng/mL)days
same,Ser V t1/2,[6]; [9],113 ± 38.4 h
same,"ratio of serum AUC to whole blood AUC, mean value",[6]; 50 mg dose group,1.07±0.86 (ng/mL)days
same,Pk Serum V,[6]; [17],319 ± 268 ng/mL
same,SS Serum V,[6]; [17],314 ± 178 ng/mL
same,Pk Serum V,[6]; [18],252 ng/mL and 227 ng/mL and 423 ng/mL and 906 ng/mL and 213 ng/mL and 368 ng/mL and 144 ng/mL
same,AUC Serum V,[6]; [19],8695 (ng/mL)days and 8328 (ng/mL)days and 15779 (ng/mL)days and 26713 (ng/mL)days and 8041 (ng/mL)days and 11412 (ng/mL)days and 4781 (ng/mL)days
same,AUC Serum V,[6]; [10],11965 ± 7340 (ng/mL)days
same,Ser V t1/2,[6]; [10],110 ± 60 h
same,"ratio of serum AUC to whole blood AUC, mean value",[6]; 100 mg dose group,1.65±0.32 (ng/mL)days
same,fold increase in steady state serum V concentration,[6]; 25 to 50 mg dose groups,4 fold
same,fold increase in steady state serum V concentration,[6]; 50 to 100 mg dose groups,5 fold
same,Pk Blood V,[7]; [14],85 ± 54 ng/mL
same,SS Blood V,[7]; [14],65 ± 39 ng/mL
same,Pk Blood V,[7]; [15],163 ng/mL and 26 ng/mL and 109 ng/mL and 50 ng/mL and 75 ng/mL
same,Bld V t1/2,"[7]; 50 mg V/day oral as VOSO4, decline phase, individual patient",240 h and 69.6 h and 106 h and 93.6 h and 161 h
same,AUC Blood V,[7]; [16],3762 (ng/mL)days and 701 (ng/mL)days and 3474 (ng/mL)days and 2025 (ng/mL)days and 1788 (ng/mL)days
same,AUC Blood V,[7]; [9],2351 ± 1264 (ng/mL)days
same,Bld V t1/2,[7]; [9],134 ± 67.2 h
same,Pk Blood V,[7]; [17],201 ± 200 ng/mL
same,SS Blood V,[7]; [17],205 ± 164 ng/mL
same,Pk Blood V,[7]; [18],136 ng/mL and 132 ng/mL and 264 ng/mL and 654 ng/mL and 95 ng/mL and 225 ng/mL
same,Bld V t1/2,"[7]; 100 mg V/day oral as VOSO4, decline phase, individual patient",96 h and 103 h and 173 h and 146 h and 50.4 h and 72 h and 209 h
same,AUC Blood V,[7]; [19],5648 (ng/mL)days and 5863 (ng/mL)days and 10552 (ng/mL)days and 20245 (ng/mL)days and 3741 (ng/mL)days and 6998 (ng/mL)days and 2341 (ng/mL)days
same,AUC Blood V,[7]; [10],7912 ± 6023 (ng/mL)days
same,Bld V t1/2,[7]; [10],122 ± 57.6 h
O=S(=O)([O-])[O-].[O]=[V+2] [vanadyl],half time of single exponential decline (majority of the dose),[1],24 h
